Numbering of substitutions follows the chain as printed.
What was measured:
GluClβ T13′A = molecular target: T1, GluClβ T13′A (Caenorhabditis elegans, UniProt Q17328, T290A); assay: two-electrode voltage clamp, Xenopus laevis oocytes; type: cell-based, C. elegans; details: glutamate
T1 sequence (Q17328 23-434 T290A): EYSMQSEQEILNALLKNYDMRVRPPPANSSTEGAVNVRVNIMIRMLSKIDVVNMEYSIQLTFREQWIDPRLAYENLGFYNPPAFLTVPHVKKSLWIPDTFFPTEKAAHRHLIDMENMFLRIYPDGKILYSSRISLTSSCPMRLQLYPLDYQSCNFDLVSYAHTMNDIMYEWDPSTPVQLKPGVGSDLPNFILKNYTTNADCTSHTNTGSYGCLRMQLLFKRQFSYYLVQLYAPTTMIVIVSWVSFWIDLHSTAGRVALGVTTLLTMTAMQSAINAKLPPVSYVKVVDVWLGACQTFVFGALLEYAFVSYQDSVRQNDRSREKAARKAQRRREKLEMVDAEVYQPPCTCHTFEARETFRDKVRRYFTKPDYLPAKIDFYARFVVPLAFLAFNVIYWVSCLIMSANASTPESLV

[1] = molecular target: GluClβ homomeric receptor, wild type (Caenorhabditis elegans, UniProt Q17328); assay: as above; type: cell-based, C. elegans; details: glutamate
GluClβ homomeric receptor, wild type (Caenorhabditis elegans, UniProt Q17328), sequence (Q17328 23-434): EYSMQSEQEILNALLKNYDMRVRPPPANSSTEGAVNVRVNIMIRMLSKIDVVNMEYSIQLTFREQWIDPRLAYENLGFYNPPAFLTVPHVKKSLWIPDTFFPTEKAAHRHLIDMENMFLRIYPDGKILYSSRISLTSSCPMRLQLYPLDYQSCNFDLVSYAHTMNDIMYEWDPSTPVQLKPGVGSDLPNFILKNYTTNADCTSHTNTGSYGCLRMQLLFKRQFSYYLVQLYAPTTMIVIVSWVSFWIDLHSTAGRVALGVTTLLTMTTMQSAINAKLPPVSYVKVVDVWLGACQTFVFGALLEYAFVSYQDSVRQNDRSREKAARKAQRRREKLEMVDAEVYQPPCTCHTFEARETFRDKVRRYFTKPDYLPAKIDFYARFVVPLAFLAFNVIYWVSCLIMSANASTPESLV

[2] = test system: GluClβ homomeric receptor, wild type; assay: as above; type: cell-based, C. elegans; details: high expressing mutants of GluClβ
GluClβ A20′S = GluClβ A20′S (Caenorhabditis elegans, UniProt Q17328, A297S); assay: two-electrode voltage clamp, Xenopus laevis oocytes; type: cell-based, C. elegans; details: glutamate
GluClβ A20′S, sequence (Q17328 23-434 A297S): as the sequence (Q17328 23-434) above, with A275S counted along it
How it was run: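 C. elegans GluClβ (mammalian codon-optimised) in pGEMhe, mutated by QuikChange; T7 mRNA. […] Voltage clamp at −60 mV in Ca-free ND96, pH 7.5. […] Peak currents taken from baseline, normalised, averaged per concentration, and fit to Hill equation (EC50, nH).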

GluClβ T6′S, T203A/Y206F = molecular target: T2, GluClβ T6′S, T203A/Y206F (Caenorhabditis elegans, UniProt Q17328, T229A/T283S/Y232F); assay: two-electrode voltage clamp, Xenopus laevis oocytes; type: cell-based, C. elegans
T2 sequence (Q17328 23-434 T229A/Y232F/T283S): T1 sequence (Q17328 23-434 T290A) with T207A, Y210F, T261S, A268T

[3] = test system: GluClβ with α signal peptide, T6′S, Y156TAG F2–Phe; assay: two-electrode voltage clamp, Xenopus laevis oocytes, nonsense suppression; type: cell-based, C. elegans; details: glutamate
GluClβ T6′S, Q174A/Y206F = molecular target: T3, GluClβ T6′S, Q174A/Y206F (Caenorhabditis elegans, UniProt Q17328, Q200A/T283S/Y232F); assay: two-electrode voltage clamp, Xenopus laevis oocytes; type: cell-based, C. elegans
T3 sequence (Q17328 23-434 Q200A/Y232F/T283S): T1 sequence (Q17328 23-434 T290A) with Q178A, Y210F, T261S, A268T

GluClα receptor = GluClα receptor (Caenorhabditis elegans, UniProt G5EBR3); details: in the absence of ivermectin, Xenopus laevis oocytes; cited from earlier work
GluClα receptor, sequence (G5EBR3 21-461): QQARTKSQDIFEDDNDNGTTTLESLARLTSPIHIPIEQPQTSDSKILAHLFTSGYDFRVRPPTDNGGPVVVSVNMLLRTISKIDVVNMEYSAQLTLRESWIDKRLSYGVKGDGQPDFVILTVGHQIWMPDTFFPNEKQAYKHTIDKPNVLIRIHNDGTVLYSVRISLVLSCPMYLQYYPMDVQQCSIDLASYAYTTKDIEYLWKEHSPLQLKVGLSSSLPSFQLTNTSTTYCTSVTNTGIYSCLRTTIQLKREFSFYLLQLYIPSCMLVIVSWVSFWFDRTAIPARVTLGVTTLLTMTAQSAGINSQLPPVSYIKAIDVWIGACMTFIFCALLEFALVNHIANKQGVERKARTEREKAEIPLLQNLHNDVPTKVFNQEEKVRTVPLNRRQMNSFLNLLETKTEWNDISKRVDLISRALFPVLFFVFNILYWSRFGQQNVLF

[4] = test system: GluClβ T6′S, Y206TAG OMe–Phe; assay: two-electrode voltage clamp, Xenopus laevis oocytes, nonsense suppression; type: cell-based, C. elegans; details: glutamate
GluClβ T6′S, Y206TAG Phe = molecular target: T4, GluClβ T6′S, Y206TAG Phe (Caenorhabditis elegans, UniProt Q17328, T283S/Y232F); assay: two-electrode voltage clamp, Xenopus laevis oocytes, nonsense suppression; type: cell-based, C. elegans; details: glutamate
T4 sequence (Q17328 23-434 Y232F/T283S): T1 sequence (Q17328 23-434 T290A) with Y210F, T261S, A268T
How it was run: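 Site-specific TAG codon, read by 74mer THG73 tRNA ligated to dCA-acylated amino acid; NVOC removed by 5 min xenon-lamp irradiation just before injection. Oocytes coinjected with 37.5 ng mRNA plus ~1 μg/μL tRNA at 48 and 24 h pre-recording; unacylated 76mer tRNA served as read-through control.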

[5] = test system: GluClβ T6′S, Y206TAG F1–Phe; assay: two-electrode voltage clamp, Xenopus laevis oocytes, nonsense suppression; type: cell-based, C. elegans; details: glutamate

EC50 (GluClβ T13′A): 38 ± 1 µM
Hill (GluClβ T13′A): 2.8 ± 0.1
Imax (GluClβ T13′A): 0.1–6 μA
Hill [1]: 2.5 ± 0.2
EC50 (GluClβ A20′S): no response
EC50 (GluClβ T6′S, T203A/Y206F; glutamate): 210 ± 10 µM
Hill (GluClβ T6′S, T203A/Y206F; glutamate): 2.2 ± 0.1
Ω (GluClβ T6′S, T203A/Y206F; mutant cycle analysis T203A, Y206F): 1/37
ΔΔG (GluClβ T6′S, T203A/Y206F; mutant cycle analysis, coupling T203A/Y206F): 2.1 kcal/mol
EC50 [3]: 49000 ± 3000 µM
EC50 (GluClβ T6′S, Q174A/Y206F; glutamate): 920 ± 40 µM
Hill (GluClβ T6′S, Q174A/Y206F; glutamate): 2.2 ± 0.2
Ω (GluClβ T6′S, Q174A/Y206F; mutant cycle analysis Q174A, Y206F): 0.67
ΔΔG (GluClβ T6′S, Q174A/Y206F; mutant cycle analysis Q174A/Y206F): 0.23 kcal/mol
EC50 [4]: 560 ± 10 µM
EC50 (GluClβ T6′S, Y206TAG Phe): 160 ± 10 µM
Hill (GluClβ T6′S, Y206TAG Phe): 3.0 ± 0.2
Imax (GluClβ T6′S, Y206TAG Phe): 0.07–0.30 μA
EC50 [5]: 640 ± 10 µM
Structure (SMILES): N[C@@H](CCC(=O)O)C(=O)O [glutamate]
concentration at which rapid desensitization occurs [2]: greater than 100 mM
Hill [3]: 1.8 ± 0.1
Imax [3]: 0.2–4 μA
activation by glutamate (GluClα receptor): not activated
Hill [4]: 1.8 ± 0.1
Imax [4]: 0.1–1.4 μA
Hill [5]: 2.8 ± 0.1
Imax [5]: 0.04–0.34 μA

Reference: article PMC4201344 (ACS Chemical Biology, 2014)
